According to ChEMBL document CHEMBL3808334, “Synthesis and in vitro evaluation of novel triazine analogues as anticancer agents and their interaction studies with bovine serum albumin” (Eur J Med Chem, 2016):

Tests used:
[1] = Growth inhibition of human UO31 cells assessed as cell growth at 10^-7 M incubated for 48 hrs by sulforhodamine B assay; assay type: functional; conditions: UO-31, 48 h, read-out: Activity
NCI-H226 [2] = experiment: Growth inhibition of human NCI-H226 cells assessed as cell growth at 10^-6 M incubated for 48 hrs by sulforhodamine B assay; assay type: functional; conditions: NCI-H226, 48 h, read-out: Activity
NCI-H23 = experiment: Growth inhibition of human NCI-H23 cells assessed as cell growth at 10^-6 M incubated for 48 hrs by sulforhodamine B assay; assay type: functional; conditions: NCI-H23, 48 h, read-out: Activity
NCI-H226 [3] = experiment: Growth inhibition of human NCI-H226 cells assessed as cell growth at 10^-4 M incubated for 48 hrs by sulforhodamine B assay; assay type: functional; conditions: NCI-H226, 48 h, read-out: Activity
[4] = Growth inhibition of human PC3 cells assessed as cell growth at 10^-4 M incubated for 48 hrs by sulforhodamine B assay; assay type: functional; conditions: PC-3, 48 h, read-out: Activity
SN12C = experiment: Growth inhibition of human SN12C cells assessed as cell growth at 10 uM incubated for 48 hrs by sulforhodamine B assay; assay type: functional; conditions: read-out: Activity
[5] = Growth inhibition of human SNB19 cells assessed as cell growth at 10^-6 M incubated for 48 hrs by sulforhodamine B assay; assay type: functional; conditions: SNB-19, 48 h, read-out: Activity
A498 = experiment: Growth inhibition of human A498 cells assessed as cell growth at 10^-6 M incubated for 48 hrs by sulforhodamine B assay; assay type: functional; conditions: A498, 48 h, read-out: Activity
Summary of the method: (§1)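 Five-dose assay: five concentrations from 10-fold or ½-log serial dilutions. Cells are plated at 5,000–40,000 per well according to doubling time, grown 24 h, then exposed 48 h at 37 °C, 5% CO₂. Fixed with cold 50% TCA (final addition) for 60 min at 4 °C and stained with 0.4% SRB in 1% acetic acid. Bound dye is solubilized in 10 mM Tris base and read at 515 nm. GI₅₀ is where [(Ti−Tz)/(C−Tz)]×100 = 50, with a time-zero plate as Tz.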

MCF7 [6] = experiment: Growth inhibition of human MCF7 cells assessed as cell growth at 10^-5 M incubated for 48 hrs by sulforhodamine B assay; assay type: functional; conditions: MCF7, 48 h, read-out: Activity
[7] = Growth inhibition of human UO31 cells assessed as cell growth at 10^-6 M incubated for 48 hrs by sulforhodamine B assay; assay type: functional; conditions: UO-31, 48 h, read-out: Activity
MCF7 [8] = experiment: Growth inhibition of human MCF7 cells incubated for 48 hrs by sulforhodamine B assay; assay type: functional; conditions: MCF7, 48 h
Summary of the method: (§2)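 Cells were plated at 5,000–40,000 per well according to doubling time and preincubated 24 h at 37 °C in 5% CO2; time-zero plates were then TCA-fixed. Five concentrations (10-fold or ½-log dilutions, DMSO stock) were incubated 48 h. Cells were TCA-fixed, stained with 0.4% SRB and read at 515 nm. GI50 was taken where [(Ti−Tz)/(C−Tz)]×100 = 50.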

T47D = experiment: Growth inhibition of human T47D cells assessed as cell growth at 10^-8 M incubated for 48 hrs by sulforhodamine B assay; assay type: functional; conditions: read-out: Activity
NCI-H460 = experiment: Growth inhibition of human NCI-H460 cells assessed as cell growth at 10 uM incubated for 48 hrs by sulforhodamine B assay; assay type: functional; conditions: NCI-H460, 48 h, read-out: Activity
[9] = Growth inhibition of human COLO205 cells assessed as cell growth at 10 uM incubated for 48 hrs by sulforhodamine B assay; assay type: functional; conditions: COLO 205, 48 h, read-out: Activity
Summary of the method: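 Primary screen at one dose (10 µM) across 60 human cancer cell lines. Readout was growth percent relative to untreated control and time-zero.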

NCI-H226 [10] = experiment: Growth inhibition of human NCI-H226 cells assessed as cell growth at 10 uM incubated for 48 hrs by sulforhodamine B assay; assay type: functional; conditions: NCI-H226, 48 h, read-out: Activity
[11] = Growth inhibition of human COLO205 cells assessed as cell growth at 10^-7 M incubated for 48 hrs by sulforhodamine B assay; assay type: functional; conditions: COLO 205, 48 h, read-out: Activity
Summary of the method: (§3)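 Cells seeded at 5,000–40,000/well according to doubling time and preincubated 24 h at 37 °C, 5% CO2. Time-zero plates were TCA-fixed. DMSO concentrate was diluted in medium with 50 µg/ml gentamicin to give five concentrations (10-fold or ½ log steps), then exposed 48 h. Cells were TCA-fixed, stained with 0.4% SRB and read at 515 nm. Percent growth was taken against time-zero and control; GI50, TGI and LC50 derived.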

[12] = Growth inhibition of human SF295 cells assessed as cell growth at 10^-7 M incubated for 48 hrs by sulforhodamine B assay; assay type: functional; conditions: SF-295, 48 h, read-out: Activity
[13] = Growth inhibition of human BT549 cells assessed as cell growth at 10^-6 M incubated for 48 hrs by sulforhodamine B assay; assay type: functional; conditions: BT-549, 48 h, read-out: Activity; summary of the method: as §1
[14] = Growth inhibition of human OVCAR4 cells assessed as cell growth at 10^-4 M incubated for 48 hrs by sulforhodamine B assay; assay type: functional; conditions: OVCAR-4, 48 h, read-out: Activity
Albumin = Albumin (Bos taurus, UniProt P02769); experiment: Binding affinity to bovine serum albumin assessed as isoemissive point up to 20 uM by fluorescence spectroscopic analysis relative to control; assay type: ADME; conditions: cattle, isolated protein
Summary of the method: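 Fluorescence titration of 10 µM BSA in 0.1 M phosphate buffer pH 7.4 with compound at 0–20 µM, diluted from DMSO stocks. Excitation 280 nm, slit 10 nm, 1 cm quartz cell, 300 K. Changes in the 350 nm Trp emission, new bands near 370–373 nm and isoemissive points are read against BSA alone.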

[15] = Growth inhibition of human DU145 cells assessed as cell growth at 10^-5 M incubated for 48 hrs by sulforhodamine B assay; assay type: functional; conditions: DU-145, 48 h, read-out: Activity; summary of the method: as §3
[16] = Growth inhibition of human HCT116 cells incubated for 48 hrs by sulforhodamine B assay; assay type: functional; conditions: HCT-116, 48 h; summary of the method: as §3
[17] = Growth inhibition of human Hs 578T cells incubated for 48 hrs by sulforhodamine B assay; assay type: functional; summary of the method: as §2
MDA-MB-468 = experiment: Growth inhibition of human MDA-MB-468 cells assessed as cell growth at 10^-7 M incubated for 48 hrs by sulforhodamine B assay; assay type: functional; conditions: MDA-MB-468, 48 h, read-out: Activity
NCI/ADR-RES = experiment: Growth inhibition of human NCI/ADR-RES cells assessed as cell growth at 10^-7 M incubated for 48 hrs by sulforhodamine B assay; assay type: functional; conditions: read-out: Activity
[18] = Growth inhibition of human OVCAR5 cells assessed as cell growth at 10^-5 M incubated for 48 hrs by sulforhodamine B assay; assay type: functional; conditions: OVCAR-5, 48 h, read-out: Activity
[19] = read-out: LC50 (the source's name)
[20] = read-out: pLC50 (the source's name) (converted)

Chain of Albumin (P02769 whole entry): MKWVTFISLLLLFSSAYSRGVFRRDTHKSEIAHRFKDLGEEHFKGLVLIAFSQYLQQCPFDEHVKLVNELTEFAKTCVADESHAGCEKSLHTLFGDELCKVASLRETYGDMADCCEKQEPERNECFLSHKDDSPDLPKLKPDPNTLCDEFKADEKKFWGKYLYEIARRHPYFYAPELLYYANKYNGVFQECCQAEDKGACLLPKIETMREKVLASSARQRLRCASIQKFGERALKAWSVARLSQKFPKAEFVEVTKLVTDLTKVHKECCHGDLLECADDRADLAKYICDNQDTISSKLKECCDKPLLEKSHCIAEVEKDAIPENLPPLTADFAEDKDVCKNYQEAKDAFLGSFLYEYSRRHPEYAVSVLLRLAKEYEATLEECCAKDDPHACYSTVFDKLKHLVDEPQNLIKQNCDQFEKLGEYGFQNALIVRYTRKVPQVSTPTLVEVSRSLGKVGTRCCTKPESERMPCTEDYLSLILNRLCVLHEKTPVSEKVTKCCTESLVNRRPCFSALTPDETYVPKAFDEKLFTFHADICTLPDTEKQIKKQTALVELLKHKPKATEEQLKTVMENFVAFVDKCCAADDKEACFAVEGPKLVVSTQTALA

## Fc1ccc(-c2nc(Nc3ccc(-c4nc5ccccc5[nH]4)cc3)nc(N3CCOCC3)n2)cc1
[1]
  growth at 0.1 µM: 89%
NCI-H226 [2]
  growth at 1 µM: 113%
NCI-H23
  growth at 1 µM: 85%
NCI-H226 [3]
  growth at 100 µM: -50%
[4]
  growth at 100 µM: -6%
SN12C
  growth at 10 µM: 40.8%
[5]
  growth at 1 µM: 92%
A498
  growth at 1 µM: 74%
MCF7 [6]
  growth at 10 µM: 1%
[7]
  growth at 1 µM: 90%
MCF7 [8]; read-out: GI50
  GI50: 2590 nM
MCF7 [8]; [19]
  CC50: > 100 µM
MCF7 [8]; read-out: TGI
  TGI: > 100 µM
MCF7 [8]; read-out: pGI50 (converted)
  GI50: 2570 nM
MCF7 [8]; [20]
  CC50: > 100 µM
MCF7 [8]; read-out: pTGI (converted)
  TGI: > 100 µM
T47D
  growth at 0.01 µM: 101%
NCI-H460
  growth at 10 µM: 0.13%
[9]
  growth at 10 µM: -43.7%
NCI-H226 [10]
  growth at 10 µM: 17.1%
[11]
  growth at 0.1 µM: 99%
[12]
  growth at 0.1 µM: 94%
[13]
  growth at 1 µM: 83%
[14]
  growth at 100 µM: -23%
Albumin
  Activity: 341 nm
[15]
  growth at 10 µM: 25%
[16]; read-out: GI50
  GI50: 1900 nM
[16]; [19]
  CC50: 6.56 µM
[16]; read-out: TGI
  TGI: 3.53 µM
[16]; read-out: pGI50 (converted)
  GI50: 1910 nM
[16]; [20]
  CC50: 6.61 µM
[16]; read-out: pTGI (converted)
  TGI: 3.55 µM
[17]; read-out: GI50
  GI50: 1760 nM
[17]; [19]
  CC50: > 100 µM
[17]; read-out: TGI
  TGI: 6.96 µM
[17]; read-out: pGI50 (converted)
  GI50: 1780 nM
[17]; [20]
  CC50: > 100 µM
[17]; read-out: pTGI (converted)
  TGI: 6.92 µM
MDA-MB-468
  growth at 0.1 µM: 106%
NCI/ADR-RES
  growth at 0.1 µM: 95%
[18]
  growth at 10 µM: -5%

## c1ccc2[nH]c(-c3ccc(Nc4nc(N5CCCCC5)nc(N5CCOCC5)n4)cc3)nc2c1
[1]
  growth at 0.1 µM: 86%
NCI-H226 [2]
  growth at 1 µM: 89%
NCI-H23
  growth at 1 µM: 91%
NCI-H226 [3]
  growth at 100 µM: -36%
[4]
  growth at 100 µM: -19%
SN12C
  growth at 10 µM: 52.4%
[5]
  growth at 1 µM: 99%
A498
  growth at 1 µM: 83%
MCF7 [6]
  growth at 10 µM: -10%
[7]
  growth at 1 µM: 87%
MCF7 [8]; read-out: GI50
  GI50: 2400 nM
MCF7 [8]; [19]
  CC50: > 100 µM
MCF7 [8]; read-out: TGI
  TGI: 7.9 µM
MCF7 [8]; read-out: pGI50 (converted)
  GI50: 2400 nM
MCF7 [8]; [20]
  CC50: > 100 µM
MCF7 [8]; read-out: pTGI (converted)
  TGI: 7.94 µM
T47D
  growth at 0.01 µM: 93%
NCI-H460
  growth at 10 µM: 0.81%
[9]
  growth at 10 µM: -61.3%
NCI-H226 [10]
  growth at 10 µM: 32.7%
[11]
  growth at 0.1 µM: 104%
[12]
  growth at 0.1 µM: 94%
[13]
  growth at 1 µM: 89%
[14]
  growth at 100 µM: -32%
Albumin
  Activity: 350 nm
[15]
  growth at 10 µM: 23%
[16]; read-out: GI50
  GI50: 1910 nM
[16]; [19]
  CC50: 7.88 µM
[16]; read-out: TGI
  TGI: 3.87 µM
[16]; read-out: pGI50 (converted)
  GI50: 1910 nM
[16]; [20]
  CC50: 7.94 µM
[16]; read-out: pTGI (converted)
  TGI: 3.89 µM
[17]; read-out: GI50
  GI50: 2560 nM
[17]; [19]
  CC50: > 100 µM
[17]; read-out: TGI
  TGI: 8.61 µM
[17]; read-out: pGI50 (converted)
  GI50: 2570 nM
[17]; [20]
  CC50: > 100 µM
[17]; read-out: pTGI (converted)
  TGI: 8.51 µM
MDA-MB-468
  growth at 0.1 µM: 100%
NCI/ADR-RES
  growth at 0.1 µM: 98%
[18]
  growth at 10 µM: 16%
